# Sampled rows, rich in hits. Any-hit rate of the full collection: about 3.5%.
# RGS4 act = RGS4 potentiators or activators, primary screen, cell-based, HEK293 M3R inducible RGS4, calcium flux. carbachol calcium flux Fluo4; stronger effect = lower value. B-score at 10 µM. 310,000 tested, 0.92% active. AID 463111, 2010;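 active means B-score of the integrated calcium signal more than 4 SD below the library mean, with starting fluorescence not abnormally high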;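 further: negative B-score means reduced calcium response which marks RGS4 activation or potentiation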
#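 System: HEK293 FlpIn-TREx cells, stable M3R, doxycycline-inducible RGS4. Timing: overnight RGS4 induction, 30 min dye load 37 °C, 20 min compound RT. Also added: carbachol, ECmax concentration. Measured by: Fluo4 fluorescence kinetic imaging of calcium. Evaluation: integrated calcium ratio converted to B score.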
# MrgX1 ag = agonists of human MrgX1 receptor, primary screen, HEK293 cells, Fluo-4 calcium flux. 310,000 tested, 0.44% active. Mas-related G-protein coupled receptor member X1 (Homo sapiens), Q96LB2. Fluo-4 calcium fluorescence, agonist mode; stronger effect = higher value. B-score at 10 µM. AID 588627, 2011;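 active means calcium response B-score plate-corrected fluorescence ratio at least 3 library SD, with starting fluorescence B-score inside 5 SD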
# Target sequence (Q96LB2 whole entry, looked up): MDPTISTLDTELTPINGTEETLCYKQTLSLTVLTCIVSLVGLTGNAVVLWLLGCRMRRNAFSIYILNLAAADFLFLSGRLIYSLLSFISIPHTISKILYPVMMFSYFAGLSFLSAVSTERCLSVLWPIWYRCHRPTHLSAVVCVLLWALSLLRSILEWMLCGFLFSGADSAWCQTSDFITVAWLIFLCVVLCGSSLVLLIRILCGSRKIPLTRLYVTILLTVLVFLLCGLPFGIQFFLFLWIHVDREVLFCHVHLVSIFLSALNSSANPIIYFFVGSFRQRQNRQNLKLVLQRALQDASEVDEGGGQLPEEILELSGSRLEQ
#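 Test system: HEK293 cells stably expressing human MrgX1 receptor; Input: fifteen thousand cells per well; Dosing: compound delivered in addition one of three; Schedule: overnight seeding, then 1 h dark dye loading; Technique: Fluo-4 NW calcium fluorescence; Measure: B-scored fluorescence response ratio; Controls: positive and negative controls per plate.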
# MrgX1 PAM = positive allosteric modulators of MrgX1, primary screen, HEK293 cells, Fluo-4 calcium flux. Mas-related G-protein coupled receptor member X1 (Homo sapiens), Q96LB2. FDSS; stronger effect = higher value. B-score at 10 µM. 310,000 tested, 0.63% active;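 active means plate-corrected calcium response at least 3 library SD above typical, normal starting fluorescence, not activating the receptor alone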;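 further: compound read alongside a low EC10 to EC30 dose of BAM8-22 agonist; peak minus trough fluorescence over baseline measured at the second addition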
# RGS4 block = RGS4 inhibitors, primary screen, cell-based, HEK293 M3R inducible RGS4, calcium flux. Fluo-4 calcium flux; stronger effect = higher value; triggered by carbachol at its EC20. 310,000 tested, 0.45% active. B-score at 10 µM. AID 463165, 2010;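 active means B-score, a plate-corrected calcium signal, over three deviations above library mean, with baseline fluorescence within five deviations of library mean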;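 further: RGS4 expression induced by doxycycline in cells with stable M3 receptor; B-score is computed from the integrated fluorescence ratio over baseline after carbachol; higher B-score means a larger calcium signal and so more RGS4 inhibition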
# Target sequence (P49798 whole entry, looked up): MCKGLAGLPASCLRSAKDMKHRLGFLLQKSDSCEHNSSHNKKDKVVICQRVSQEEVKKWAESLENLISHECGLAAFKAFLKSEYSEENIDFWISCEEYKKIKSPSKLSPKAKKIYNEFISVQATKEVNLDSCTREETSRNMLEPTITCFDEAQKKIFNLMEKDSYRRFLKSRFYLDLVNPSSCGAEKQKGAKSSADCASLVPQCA
# MrgX1 antag = antagonists of human MrgX1 receptor, primary screen, HEK293 cells, Fluo-4 calcium flux; Mas-related G-protein coupled receptor member X1 (Homo sapiens), Q96LB2; BAM8-22 antagonism; stronger effect = lower value; B-score at 10 µM; 310,000 tested, 1.3% active; AID 588676, 2011;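 active means calcium-response B-score plate-corrected more than 3 library SD below zero, starting fluorescence within 5 deviations, no agonist response on first addition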;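 further: peak minus trough fluorescence over baseline after final BAM8-22 challenge near maximal dose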
# MrgX1 PAM conf = MrgX1 positive allosteric modulators, duplicate retest, confirmation, HEK293 cells, Fluo-4 calcium flux | shares compounds with MrgX1 PAM | Fluo-4 calcium fluorescence, FDSS | activation (ratio percentage), % at 10 µM | 1,200 tested, 13% active;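 active means ratio at least 3 SD above the weak peptide control, stable starting fluorescence, no direct agonism earlier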;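 further: compound followed by low BAM8-22 agonist challenge near EC20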
# HEK293 Ca flux = nonspecific calcium signal in parental HEK293, confirmation, counter-screen for MrgX1 antagonist project, parental HEK293 cells, Fluo-4 calcium flux | Fluo-4 calcium fluorescence, FDSS | AID 624111, 2012 | shares compounds with MrgX1 antag | fluorescence ratio F(max-min)/F0 at 10 µM | 4,000 tested, 2% active;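 active means duplicate-averaged calcium fluorescence ratio at least three times the standard deviation of buffer wells, a nonspecific response in parental cells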
# HEK293 Ca counter = calcium response in parental HEK293 cells, primary screen, counter-screen for MrgX1 allosteric activator project, cell-based, Fluo-4 calcium flux, duplicate | Fluo-4 fluorescence ratio; stronger effect = higher value | fluorescence ratio F(max-min)/F0 at 10 µM | shares compounds with MrgX1 antag | AID 624114, 2012 | 4,000 tested, 0.4% active;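 active means calcium fluorescence ratio, averaged over duplicates, at least 3 SD of the buffer-well ratio, meaning a nonspecific response in receptor-free cells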;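 further: untransfected parental HEK293 lacking MrgX1 used as counterscreen for MrgX1 allosteric activators; fluorescence change taken during the second addition on a kinetic imager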
# HEK293 Ca cntr2 = calcium response in parental HEK293 cells, primary screen, counter-screen for MrgX1 agonist project, cell-based, Fluo-4 calcium flux, duplicate, agonist mode; Fluo-4 calcium fluorescence (FDSS); stronger effect = higher value; fluorescence ratio F(max-min)/F0 at 10 µM; 4,000 tested, 8.7% active; shares compounds with MrgX1 antag;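 active means calcium fluorescence ratio at least three times the spread of buffer wells, meaning a non-specific response in parental cells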
# * hit, by the source's call; i = inactive; x = not tested or not shown.
SMILES,RGS4 act,MrgX1 ag,MrgX1 PAM,RGS4 block,MrgX1 antag,MrgX1 PAM conf,HEK293 Ca flux,HEK293 Ca counter,HEK293 Ca cntr2
Cc1cc(C)cc(-n2cccc2/C=C2/C(=N)N3C(=NC2=O)SN=C3S(C)(=O)=O)c1,i,i,i,i,i,x,x,x,x
COc1ccccc1NC(=O)C(C)Nc1ccc(C)c(Cl)c1 (stereo not given),i,i,6.87*,i,i,i,i,i,i
C=CCN(CC=C)S(=O)(=O)c1ccc2nc(NC(=O)C(C)C)sc2c1,x,i,20.8*,x,i,i,i,i,i
CCC1=NN2C(=N)/C(=C/c3cc(C)n(Cc4ccccc4)c3C)C(=O)N=C2S1,i,i,i,i,i,x,x,x,x
COc1ccc(C(=O)NCc2nnc(SCC(=O)c3ccccc3)n2C)cc1OC,i,i,i,i,i,x,x,x,x
O=C(NCCCNC(=O)c1ccc(-c2cc(Cl)ccc2Cl)o1)c1cnccn1,i,i,17.7*,i,i,19.6%*,i,i,i
Cc1cnn(-c2cc(Oc3ccccc3)ncn2)c1,i,i,8.77*,i,i,i,i,i,i
CSc1nc(=S)n(-c2ccc([N+](=O)[O-])cc2)c(C)c1C(C)=O,i,i,i,i,i,x,x,x,x
O=C(COC(=O)CCc1c[nH]c2ccccc12)NC(c1ccccc1)c1ccccc1,i,i,i,i,i,x,x,x,x
CCOC(=O)c1c(-c2ccc(OC)cc2)csc1NC(=O)C1CCCO1 (stereo not given),i,i,23.8*,i,i,i,i,i,i
COc1cc(NC(=O)C2CCN(c3cnccn3)CC2)cc(OC)c1OC,i,i,i,i,i,x,x,x,x
COc1cc(NC(=O)C(Cc2ccccc2)n2cccc2)cc(OC)c1 (stereo not given),i,i,7.07*,i,i,i,i,i,i
CC1CCCC(C)N1C(=O)c1cc(-c2ccc(Cl)c(Cl)c2)on1 (stereo not given),i,i,7.82*,i,i,i,i,i,i
CCNC(=O)CN1c2cccc3cccc(c23)S1(=O)=O,i,i,21.8*,i,i,i,i,i,i
S=c1[nH]nc([C@@H]2C[C@H]2c2ccccc2)n1-c1ccccc1Cl,i,i,7.69*,i,i,i,i,i,i
COc1ccc(C(C)=O)cc1Cn1cnc2c(cnn2C)c1=O,i,i,11.4*,i,i,i,i,i,i
O=C(Nc1ccc(N2CCN(Cc3ccccc3)CC2)cc1)c1ccco1,i,i,i,i,i,x,x,x,x
Cc1ccc(S(=O)(=O)N(C)C)cc1NC(=S)N1CCc2ccccc21,i,i,11.4*,i,i,i,i,i,i
CCOC(=O)c1nc(N/N=C/c2ccccc2)sc1Br,i,i,i,i,i,x,x,x,x
COc1cccc(OC)c1C(=O)Nc1cccc(-c2nc3ccccc3[nH]2)c1,i,i,7.07*,i,i,i,i,i,i

# Screening data as filed in PubChem BioAssay.
